Key:
A549 = assay: Growth inhibition of human A549 cells at 10 uM relative to control; format: functional; settings: read-out: GI
How it was run: (§1)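 Each cell line in a 60-line human tumour panel exposed to one 10 μM concentration. Growth inhibition percentage computed as 100 minus the percentage activity relative to control.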

UO-31 = assay: Growth inhibition of human UO31 cells at 10 uM relative to control; format: functional; settings: read-out: GI
How it was run: (§2)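 Single-dose screen across the 60-cell-line human tumor panel at 10 μM. Growth inhibition is reported as a percentage, taken as 100 minus the % growth relative to untreated control.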

RPMI-8226 = assay: Growth inhibition of human RPMI8226 cells at 10 uM relative to control; format: functional; settings: read-out: GI; how it was run: as §1
SK-MEL-28 = assay: Growth inhibition of human SK-MEL-28 cells at 10 uM relative to control; format: functional; settings: read-out: GI; how it was run: as §1
SNB-19 = assay: Growth inhibition of human SNB19 cells at 10 uM relative to control; format: functional; settings: read-out: GI; how it was run: as §2
HCC 2998 = assay: Growth inhibition of human HCC2998 cells at 10 uM relative to control; format: functional; settings: read-out: GI; how it was run: as §1
[1] = Growth inhibition of human Hs 578T cells at 10 uM relative to control; format: functional; settings: read-out: GI; how it was run: as §1
OVCAR-8 = assay: Growth inhibition of human OVCAR8 cells at 10 uM relative to control; format: functional; settings: read-out: GI; how it was run: as §1
U-251 = assay: Growth inhibition of human U251 cells at 10 uM relative to control; format: functional; settings: read-out: GI; how it was run: as §2
NCI-H23 = assay: Growth inhibition of human NCI-H23 cells at 10 uM relative to control; format: functional; settings: read-out: GI; how it was run: as §1
CAKI-1 = assay: Growth inhibition of human CAKI-1 cells at 10 uM relative to control; format: functional; settings: read-out: GI; how it was run: as §1
UACC-62 = assay: Growth inhibition of human UACC62 cells at 10 uM relative to control; format: functional; settings: read-out: GI; how it was run: as §2
K562 = assay: Growth inhibition of human K562 cells at 10 uM relative to control; format: functional; settings: read-out: GI; how it was run: as §1
PC-3 = assay: Growth inhibition of human PC3 cells at 10 uM relative to control; format: functional; settings: read-out: GI; how it was run: as §1
SF-539 = assay: Growth inhibition of human SF539 cells at 10 uM relative to control; format: functional; settings: read-out: GI; how it was run: as §1
SF-295 = assay: Growth inhibition of human SF295 cells at 10 uM relative to control; format: functional; settings: read-out: GI; how it was run: as §1
NCI-H522 = assay: Growth inhibition of human NCI-H522 cells at 10 uM relative to control; format: functional; settings: read-out: GI; how it was run: as §1
SNB-75 = assay: Growth inhibition of human SNB75 cells at 10 uM relative to control; format: functional; settings: read-out: GI; how it was run: as §2
A498 = assay: Growth inhibition of human A498 cells at 10 uM relative to control; format: functional; settings: read-out: GI; how it was run: as §1
EKVX = assay: Growth inhibition of human EKVX cells at 10 uM relative to control; format: functional; settings: read-out: GI; how it was run: as §1
HCT-116 = assay: Growth inhibition of human HCT116 cells at 10 uM relative to control; format: functional; settings: read-out: GI; how it was run: as §1
MOLT-4 = assay: Growth inhibition of human MOLT4 cells at 10 uM relative to control; format: functional; settings: read-out: GI; how it was run: as §1
HT-29 = assay: Growth inhibition of human HT-29 cells at 10 uM relative to control; format: functional; settings: read-out: GI; how it was run: as §1
HL-60(TB) = assay: Growth inhibition of human HL-60(TB) cells at 10 uM relative to control; format: functional; settings: read-out: GI
How it was run: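 Single-dose screen at 10 μM across the 60-cell-line tumour panel. Percent growth inhibition = 100 minus percent growth activity relative to untreated control.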

NCI-H226 = assay: Growth inhibition of human NCI-H226 cells at 10 uM relative to control; format: functional; settings: read-out: GI; how it was run: as §1
CCRF-CEM = assay: Growth inhibition of human CCRF-CEM cells at 10 uM relative to control; format: functional; settings: read-out: GI; how it was run: as §1
Mus musculus [2] = assay: Anticonvulsant activity in ip dosed mouse assessed as protection against pentylenetetrazol-induced seizure administered 30 min prior to pentylenetetrazol-challenge measured after 60 mins; format: functional
How it was run: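 Mice received several doses for quantification. ED50 taken as the dose protecting 50% of mice against pentylenetetrazol-induced seizures.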

[3] = Toxicity in ip dose mouse assessed as mortality; format: organism-based; settings: in vivo
How it was run: (§3)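 In mice, LD50 is the dose causing 50% mortality. ED50 is the dose protecting 50% of mice against pentylenetetrazole-induced seizures. Therapeutic index = LD50/ED50.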

Mus musculus [4] = assay: Anticonvulsant activity in mouse assessed as protection against picrotoxin-induced seizure at 1 mmol/kg, ip administered 30 min prior to picrotoxin-challenge measured after 60 mins relative to control; format: functional
Mus musculus [5] = assay: Anticonvulsant activity in mouse assessed as protection against maximal electroshock-induced seizure at 1 mmol/kg, ip administered 30 min prior to maximal electroshock-challenge measured after 60 mins relative to control; format: functional
[6] = Neurotoxicity in ip dosed mouse assessed as impaired motor coordination administered 30 mins prior to test by chimney test; format: toxicity, organism-based; settings: in vivo
How it was run: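 Mice, Chimney test. TD50 is the dose that produces minimal neurological toxicity (impaired motor coordination) in 50% of animals, estimated from testing at several doses.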

[7] = Therapeutic index, ratio of LD50 for mouse to ED50 for pentylenetetrazol-induced seizure in mouse; format: organism-based; settings: in vivo, read-out: Ratio LD50/ED50; how it was run: as §3
Mus musculus [8] = species on record: Mus musculus; assay: Protective index, ratio of TD50 for mouse to ED50 for pentylenetetrazol-induced seizure in mouse; format: functional
How it was run: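 Mice. Index is TD50/ED50. TD50 is the dose causing minimal neurological toxicity in 50% of mice in the Chimney test. ED50 is the dose protecting 50% of mice against pentylenetetrazole-induced seizures. Both are estimated from testing at several doses.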

Mus musculus [9] = assay: Anticonvulsant activity in mouse assessed as protection against pentylenetetrazol-induced seizure at 1 mmol/kg, ip administered 30 min prior to pentylenetetrazol-challenge measured after 60 mins relative to control; format: functional
Mus musculus [10] = assay: Anticonvulsant activity in mouse assessed as protection against strychnine-induced seizure at 1 mmol/kg, ip administered 30 min prior to strychnine-challenge measured after 60 mins relative to control; format: functional
ACHN = assay: Growth inhibition of human ACHN cells at 10 uM relative to control; format: functional; settings: read-out: GI; how it was run: as §1
LOX IMVI = assay: Growth inhibition of human LOXIMVI cells at 10 uM relative to control; format: functional; settings: read-out: GI; how it was run: as §1
HCT-15 = assay: Growth inhibition of human HCT15 cells at 10 uM relative to control; format: functional; settings: read-out: GI; how it was run: as §1
MDA-MB-435 = assay: Growth inhibition of human MDA-MB-435 cells at 10 uM relative to control; format: functional; settings: read-out: GI; how it was run: as §1
MDA-MB-231 = assay: Growth inhibition of human MDA-MB-231 cells at 10 uM relative to control; format: functional; settings: read-out: GI; how it was run: as §1
UACC-257 = assay: Growth inhibition of human UACC257 cells at 10 uM relative to control; format: functional; settings: read-out: GI; how it was run: as §2
MCF7 = assay: Growth inhibition of human MCF7 cells at 10 uM relative to control; format: functional; settings: read-out: GI; how it was run: as §1
SK-OV-3 = assay: Growth inhibition of human SKOV3 cells at 10 uM relative to control; format: functional; settings: read-out: GI; how it was run: as §1
KM12 = assay: Growth inhibition of human KM12 cells at 10 uM relative to control; format: functional; settings: read-out: GI; how it was run: as §1
SR = assay: Growth inhibition of human SR cells at 10 uM relative to control; format: functional; settings: read-out: GI; how it was run: as §2
MDA-MB-468 = assay: Growth inhibition of human MDA-MB-468 cells at 10 uM relative to control; format: functional; settings: read-out: GI; how it was run: as §1

| Structure (SMILES) | inhibition of growth at 10 µM (A549) [%] | inhibition of growth at 10 µM (UO-31) [%] | inhibition of growth at 10 µM (RPMI-8226) [%] | inhibition of growth at 10 µM (SK-MEL-28) [%] | inhibition of growth at 10 µM (U-251) [%] | inhibition of growth at 10 µM (UACC-62) [%] | inhibition of growth at 10 µM (K562) [%] | inhibition of growth at 10 µM (PC-3) [%] | inhibition of growth at 10 µM (SF-295) [%] | inhibition of growth at 10 µM (NCI-H522) [%] | inhibition of growth at 10 µM (SNB-75) [%] | ED50 (Mus musculus [2]) [µmol/kg] | LD50 [3] [µmol/kg] | Activity (Mus musculus [4]) [%] | Activity (Mus musculus [5]) [%] | TD50 at 0.5 h [6] [µmol/kg] | selectivity ratio [7] | Ratio TD50/ED50 (Mus musculus [8]) | Activity (Mus musculus [9]) [%] | Activity (Mus musculus [10]) [%] | also measured |
| --- | --- | --- | --- | --- | --- | --- | --- | --- | --- | --- | --- | --- | --- | --- | --- | --- | --- | --- | --- | --- | --- |
| Cc1ccccc1-n1c(C)nc2cc(NS(=O)(=O)c3ccccc3)ccc2c1=O | 5 | 13.6 | 12 | 2.4 | 4 | 9 | 10 | 8 | 9 | 2.2 | 14.8 |  |  |  |  |  |  |  |  |  | inhibition of growth at 10 µM (SNB-19): 4%; inhibition of growth at 10 µM (HCC 2998): 4%; inhibition of growth at 10 µM [1]: 3.2%; inhibition of growth at 10 µM (OVCAR-8): 5.4%; inhibition of growth at 10 µM (NCI-H23): 5.2%; inhibition of growth at 10 µM (CAKI-1): 4%; inhibition of growth at 10 µM (SF-539): 4%; inhibition of growth at 10 µM (A498): 8%; inhibition of growth at 10 µM (EKVX): 14.3%; inhibition of growth at 10 µM (HCT-116): 4%; inhibition of growth at 10 µM (MOLT-4): 12.2%; inhibition of growth at 10 µM (HT-29): 3%; inhibition of growth at 10 µM (HL-60(TB)): 4%; inhibition of growth at 10 µM (NCI-H226): 2.5%; inhibition of growth at 10 µM (CCRF-CEM): 13% |
| Cc1ccccc1-n1c(C)nc2cc(/N=C/c3ccc(Cl)cc3)ccc2c1=O |  |  |  |  |  |  |  |  |  |  |  | 350 | 1810 | 50 | 100 | 890 | 4.6 | 2.54 | 100 | 0 |  |
| Cc1ccccc1-n1c(C)nc2cc(N3C(=O)CSC3c3ccc(F)cc3)ccc2c1=O (stereo not given) | 2 | 11.7 | 10 | 11 | 11 | 14 | 10 | 12.2 | 7 | 18 | 8.5 | 400 | 1020 | 75 | 100 | 560 | 2.55 | 1.4 | 100 | 0 | inhibition of growth at 10 µM (ACHN): 3%; inhibition of growth at 10 µM (LOX IMVI): 5%; inhibition of growth at 10 µM (HCT-15): 5%; inhibition of growth at 10 µM (MDA-MB-435): 9.7%; inhibition of growth at 10 µM (MDA-MB-231): 8%; inhibition of growth at 10 µM (UACC-257): 9%; inhibition of growth at 10 µM (MCF7): 9%; inhibition of growth at 10 µM (SK-OV-3): 3%; inhibition of growth at 10 µM (MOLT-4): 28.9%; inhibition of growth at 10 µM (HT-29): 3%; inhibition of growth at 10 µM (KM12): 4%; inhibition of growth at 10 µM (HL-60(TB)): 7%; inhibition of growth at 10 µM (SR): 4%; inhibition of growth at 10 µM (MDA-MB-468): 2.5%; inhibition of growth at 10 µM (CCRF-CEM): 13.2% |
| Cc1ccccc1-n1c(C)nc2cc(N3C(=O)C=CC3=O)ccc2c1=O |  |  |  |  |  |  |  |  |  |  |  |  |  |  | 33 |  |  |  | 0 | 0 |  |
| Cc1ccccc1-n1c(C)nc2cc(-n3c(C)nc4ccc(Cl)cc4c3=O)ccc2c1=O |  |  |  |  |  |  |  |  |  |  |  |  |  |  | 50 |  |  |  | 33 | 0 |  |
| Cc1ccccc1-n1c(C)nc2cc(/N=C/c3ccc(F)cc3)ccc2c1=O |  |  |  |  |  |  |  |  |  |  |  | 310 | 1710 | 75 | 100 | 930 | 5.5 | 3 | 100 | 0 |  |

— ChEMBL document CHEMBL1955778, “Design and synthesis of novel 7-aminoquinazoline derivatives: antitumor and anticonvulsant activities” (Bioorg Med Chem Lett, 2012)
